Measured values published in publication PMC5362268 (Cell, 2017).
Several values for one entry are separate records, joined by “and”; a condition that tells them apart may be missing. Equal entries are not always repeated.

Columns and labels:
KRAS^G12D-GppNHp = KRAS^G12D-GppNHp (Homo sapiens, UniProt P01116, G12D); test: Microscale thermophoresis; format: binding; conditions: selectivity panel
Outline: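 To strip endogenous nucleotide, KRAS G12D (250 μM) in 25 mM HEPES, 100 mM NaCl, 20 mM EDTA and 1 mM GppNHp was shaken at 220 rpm, 30 °C, before MST.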

KRAS^wt = KRAS^wt (Homo sapiens, UniProt P01116); test: MST with RAS GTPases; format: binding; conditions: selectivity panel, GppNHp-loaded
[1] = system: Kras^lox/lox, Hras^−/−, Nras^−/− RERTn^ert/ert MEFs; test: Viability assay in mouse embryo fibroblasts; format: cell-based; conditions: Fibroblast, 48 h, read-out: IC50 (lethality)
Outline: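 Cells trypsinised and seeded at 1,000/well in 384-well plates unless otherwise specified. After 16 h, 8- or 16-point dilution series (from 10 mM DMSO stocks) transferred at 1:5. At 48 h, Alamar blue added to 10% final; fluorescence read after 6 h (ex 535, em 590 nm). Triplicates; 37 °C, 5% CO2.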

[2] = system: Kras^lox/lox, Hras^−/−, Nras^−/− RERTn^ert/ert MEFs; test: MEF cell number after treatment; format: cell-based, mouse; conditions: 6-well, 24 h treatment
Outline: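 6-well format: 200,000 cells/well seeded 16 h beforehand. Medium replaced with medium containing test compound (from 10 mM DMSO stocks) at indicated concentrations. After 24 h, cells trypsinized and counted by Trypan Blue exclusion (Vi-Cell).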

HT-1080 cells = test: Caspase 3/7 activation assay; format: cell-based, human; conditions: 24 h; compared with staurosporine
Outline: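 HT-1080 cells seeded at 1,000 cells/well in 384-well plates. After 16 h, test compound was added as a dilution series, made from 50 mM DMSO stocks and transferred into assay wells at 1:5 dilution.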

[3] = system: HT-1080 cells (NRAS^Q61K); test: Lethality with PI3K and BRAF overexpression; format: cell-based, human; conditions: 24 h, 6-well format
Outline: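 HT-1080 cells were retrovirally transduced using Phoenix-AMPHO supernatant, 0.45 µm filtered and added twice 4 h apart. After 48 h they were re-seeded under puromycin (2 μg/mL) for 6 d, and expression was checked by qPCR. Cells at 100,000/well in 6-well plates were treated 24 h, trypsinized, and viability read by Trypan blue exclusion (Vi-Cell).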

[4] = system: T-ALL cells with mutant NRAS (G13V and G13D); test: Viability of primary T-ALL patient samples; format: cell-based; conditions: Homo sapiens, 72 h
Outline: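 Primary T-ALL lymphoblasts, 250,000 per well in 24-well plates, in triplicate. Treated with DMSO vehicle or test compound across 1 to 5 μM for 72 h. Viability by flow-based kit with counting beads, gating out GFP+ stromal cells and PI+ dead cells and particles.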

[5] = system: pERK and pAKT in BJeLR (HRAS^V12) cells; test: Western blots of RAS signaling; format: cell-based, human
Outline: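 Cells seeded 16 h before use in DMEM with 10% or 2% FBS plus P/S. Compound added in serum-free DMEM or DMEM 2% FBS for the indicated times. Lysis in HEPES pH 7.4 buffer with phosphatase and protease inhibitors; SDS-PAGE, PVDF transfer, Li-COR blocking, primary antibodies (1:1000) overnight at 4 °C.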

RALA-GTP in BJeLR cells = test: RALA activation assay; format: cell-based, human
Outline: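 BJeLR cells seeded 16 h before use in DMEM with 2% FBS, then given medium with test compound (from 10 mM DMSO stock) for 6 h. Cells washed twice with ice-cold 25 mM Tris, 100 mM NaCl, 1 mM TCEP, 5 mM MgCl2, 0.1% Tween-20 with protease inhibitor. RALA-GTP pulled down on beads, eluted in SDS buffer and blotted.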

[6] = Pharmacokinetic analysis in mice; format: in vivo, mouse; conditions: 20 mg/kg, plasma
Outline: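 Plasma flash-frozen in liquid nitrogen, stored at −80 °C, and assayed by UPLC-MS-MS. Plasma from six untreated mice used for calibration and matrix correction. AUCINF calculated from t = 0 to infinity using calculated half-life and last measured concentration.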

MDA-MB-231 xenograft = test: Xenograft therapeutic study in mice; format: in vivo, mouse; conditions: 180 mg/kg orally, 10 doses, 15 days of treatment, nude mice
Outline: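 Eight-week-old female nude mice received 7 million MDA-MB-231 cells subcutaneously. After 3 d they were randomised at ~58 mm³ tumours. Dosing was oral, 180 mg/kg (12 mg/mL, 10% DMSO, pH 4) or vehicle, 10 doses over 14 d. Tumours measured by caliper every 2 d; volume = 0.523 × length × width².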

[7] = system: PDTALL22 patient T-ALL xenograft; test: Patient-derived xenograft study; format: in vivo, mouse; conditions: 30 mg/kg IP
Outline: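 Retrovirally transduced luciferase-expressing T-ALL cells were expanded in primary recipients, harvested from spleen and injected into secondary recipients. These were randomised into two groups of 5 with equal luciferase load. Dosing: vehicle or 30 mg/kg IP in 5% DMSO in HBSS pH 4 on days 0, 1, 4, 5, 7, 8. Imaging on days 0, 4 and 8; sacrifice on day 8 for spleen weight and human CD45+ cells.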

wild-type mice = test: Toxicity and body weight in wild-type mice; format: in vivo, mouse; conditions: individual mice
[8] = KC mouse weights on study; format: in vivo; conditions: individual mice

## NC1(C(=O)NCCCn2cc(-c3ccc(OC(F)(F)F)cc3)c3cc(CN4CCN(Cc5c(Cl)cccc5Cl)CC4)ccc32)CCNCC1 [compound 3144, 4-amino-N-(3-(5-((4-(2,6-dichlorobenzyl)piperazin-1-yl)methyl)-3-(4-(trifluoromethoxy)phenyl)-1H-indol-1-yl)propyl)piperidine-4-carboxamide]
KRAS^G12D-GppNHp
  binding by MST: detected binding
KRAS^wt
  binding by MST: detected binding
[1]
  IC50: 3.8 µM
[2]
  concentrations not reducing the number of MEFs below the starting number: below 3 μM
HT-1080 cells
  caspase activity: induced caspase activity to a similar level as staurosporine
[3]
  lethality upon overexpression of activated alleles of PI3K and/or BRAF: reduced
[4]
  viability at 5 µM: 20 to 40%
[5]
  EGF-induced pAKT and pERK abundance: suppressed to a degree
  pERK and pAKT abundance: somewhat decreased
RALA-GTP in BJeLR cells
  RALA-GTP: decreased
[6]; IP, male C57BL/6 mice
  Tlast: 12 h
[6]; IV, male C57BL/6 mice
  Tlast: 12 h
[6]; PO, male C57BL/6 mice
  HL_Lambda_z: >12 h
  Tlast: 12 h
[6]; male, C57BL/6, mouse, po
  AUC(0-inf): 5650 ng·h/mL
MDA-MB-231 xenograft
  tumor growth: inhibition of tumor growth
[7]; day 8
  percent of infiltrative human CD45+ cells in spleen: reduction
  spleen cellularity (hematoxylin and eosin): decreased cellularity
  spleen size: decrease in size
[7]; days 0, 1, 4, 5, 7, 8, imaged after 4 and 8 days
  tumor burden (luciferase imaging): decrease in tumor burden
wild-type mice; day 1 on study
  WT mouse weights: 21.36 and 20.39 and 22.08 and 23.6 and 25
wild-type mice; day 2 on study
  WT mouse weights: 20 and 18.8 and 20.6 and 22.7 and 23.38
wild-type mice; day 3 on study
  WT mouse weights: 20 and 18.4 and 20.1 and 21.87 and 22.16
wild-type mice; day 4 on study
  WT mouse weights: 20.77 and 17.4 and 19 and 21.08 and 23
wild-type mice; day 5 on study
  WT mouse weights: 20.78 and 17.27 and 18.6 and 21.4 and 22.18
[8]; day 1 on study
  KC mouse weights: 33 and 30.5 and 30.7 and 33.5 and 35.8
[8]; day 2 on study
  KC mouse weights: 32.2 and 28.1 and 27.8 and 33.5 and 34.5
[8]; day 3 on study
  KC mouse weights: 29.9 and 24.84 and 32 and 26.86
[8]; day 4 on study
  KC mouse weights: 28.8 and 23.6 and 30.5
[8]; day 5 on study
  KC mouse weights: 28.5 and 30.2
